These results are taken from ChEMBL document CHEMBL1275408, “A chemical genomic screen in Saccharomyces cerevisiae reveals a role for diphthamidation of translation elongation factor 2 in inhibition of protein synthesis by sordarin” (2008).

The source made the active and inactive calls. The rule behind the calls is not given here.

The test system of assay [1] is Saccharomyces cerevisiae. Nature of the assay: Antifungal activity against Saccharomyces cerevisiae BY4741 harboring YOL079W mutation in unknown gene by spectrophotometry. In kind it is functional. Summed up: (§1)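 Deletion strains from the nonessential haploid MATa BY4741 collection (KanMX4 replacement) were grown in YPD with G418 at 28°C for 3 days, then pinned into liquid SC with or without sordarin derivative GM193663 (2 ng/ml for sensitivity, 62.5 ng/ml for resistance). Cultures were kept at 28°C and read at OD595 every 24 h for 5 days. Growth was scored against wild type on the same plate and against the drug-free control. Hits were retested at least in duplicate.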

Assay [2] concerns Saccharomyces cerevisiae. Nature of the assay: Antifungal activity against Saccharomyces cerevisiae BY4741 harboring CTF3 YLR381W mutant gene by spectrophotometry. In kind it is functional. Summed up: (§2)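 Screen of BY4741 KanMX4 deletion strains pre-grown 3 days at 28°C in YPD with G418 (150 mg/liter), then pinned into liquid SC containing GM193663. The sensitivity screen used 2 ng/ml; the resistance screen used 62.5 ng/ml, with validation at 62.5, 125 and 500 ng/ml. OD595 was read every 24 h over 5 days at 28°C. Growth was scored relative to wild type and to drug-free controls. Retests were at least in duplicate.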

The test system of assay [3] is Saccharomyces cerevisiae. Nature of the assay: Antifungal activity against Saccharomyces cerevisiae BY4741 harboring MRPL37 YBR268W mutant gene by spectrophotometry. In kind it is functional. Summed up: (§3)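 Haploid MATa BY4741 KanMX4 deletion strains pinned from frozen stocks into YPD + G418 (150 mg/liter), grown 3 days at 28°C to confluence, then pin-replicated into SC liquid with no drug or sordarin derivative GM193663 (2 ng/ml sensitivity; 62.5 ng/ml resistance). 28°C, OD595 read every 24 h for 5 days; growth scored relative to wild type on same plate and to untreated mutant.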

Assay [4] deals with Saccharomyces cerevisiae. As to the kind of experiment: Antifungal activity against Saccharomyces cerevisiae BY4741 harboring YLR143W mutation in unknown gene by spectrophotometry. In kind it is functional. Summed up: as §1
Assay [5] relates to Saccharomyces cerevisiae. As to the kind of experiment: Antifungal activity against Saccharomyces cerevisiae BY4741 harboring RBS1 YDL189W mutant gene by spectrophotometry. In kind it is functional. Summed up: as §3
The test system of assay [6] is Saccharomyces cerevisiae. As to the kind of experiment: Antifungal activity against Saccharomyces cerevisiae BY4741 harboring BEM2 YER155C mutant gene by spectrophotometry. In kind it is functional. A digest of the protocol:
as §2

Assay [7] concerns Saccharomyces cerevisiae. Nature of the assay: Antifungal activity against Saccharomyces cerevisiae BY4741 harboring DSK2 YMR276W mutant gene by spectrophotometry. In kind it is functional. Summed up:
as §2

For assay [8], the system named is Saccharomyces cerevisiae. As to the kind of experiment: Antifungal activity against Saccharomyces cerevisiae BY4741 harboring JJJ3/DPH4 YJR097W mutant gene by spectrophotometry. In kind it is functional. A digest of the protocol:
as §2

Assay [9] has as its system Saccharomyces cerevisiae. As to the kind of experiment: Antifungal activity against Saccharomyces cerevisiae BY4741 harboring deletion mutation in dph5 gene at 300 to 500 ng/ml after 24 hrs by liquid growth assay. In kind it is functional.
The subject of assay [10] is Saccharomyces cerevisiae. As to the kind of experiment: Antifungal activity against Saccharomyces cerevisiae BY4741 harboring HMI1 YOL095C mutant gene by spectrophotometry. In kind it is functional. Summed up: as §2
The test system of assay [11] is Saccharomyces cerevisiae. As to the kind of experiment: Antifungal activity against Saccharomyces cerevisiae BY4741 harboring SSQ1 YLR369W mutant gene assessed as reduction in fungal growth at 2 ng/ml by spectrophotometry. In kind it is functional, organism-based. A digest of the protocol:
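Deletion strains (BY4741 background) pre-grown 3 days at 28°C in YPD + G418 (150 mg/liter), then pin-replicated into SC liquid containing 2 ng/ml GM193663 or no drug. 28°C, OD595 every 24 h over 5 days; growth scored against wild type on same plate and against drug-free mutant control; hits retested at least in duplicate at 2 ng/ml.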

Assay [12] deals with Saccharomyces cerevisiae. Nature of the assay: Antifungal activity against Saccharomyces cerevisiae BY4741 harboring MRPL36 YBR122C mutant gene by spectrophotometry. In kind it is functional. Summed up:
as §3

Assay [13] concerns Saccharomyces cerevisiae. Nature of the assay: Antifungal activity against Saccharomyces cerevisiae BY4741 harboring MGT1 YDL200C mutant gene by spectrophotometry. In kind it is functional. A digest of the protocol: as §2
Assay [14] concerns Saccharomyces cerevisiae. Nature of the assay: Antifungal activity against Saccharomyces cerevisiae BY4741 harboring YDR020C mutation in unknown gene by spectrophotometry. In kind it is functional. A digest of the protocol:
as §3

Assay [15] has as its system Saccharomyces cerevisiae. Nature of the assay: Antifungal activity against Saccharomyces cerevisiae BY4741 harboring RPS11A YDR025W mutant gene by spectrophotometry. In kind it is functional. A digest of the protocol: as §3
Assay [16] has as its system Saccharomyces cerevisiae. Nature of the assay: Antifungal activity against Saccharomyces cerevisiae BY4741 harboring RPS4A YJR145C mutant gene by spectrophotometry. In kind it is functional. A digest of the protocol: as §3
The test system of assay [17] is Saccharomyces cerevisiae. As to the kind of experiment: Antifungal activity against Saccharomyces cerevisiae BY4741 harboring SEM1 YDR363W-A mutant gene by spectrophotometry. In kind it is functional. A digest of the protocol: as §3
Assay [18] concerns Saccharomyces cerevisiae. Nature of the assay: Antifungal activity against Saccharomyces cerevisiae BY4741 harboring IBD2 YNL164C mutant gene by spectrophotometry. In kind it is functional. Summed up:
as §2

The test system of assay [19] is Saccharomyces cerevisiae. As to the kind of experiment: Antifungal activity against Saccharomyces cerevisiae BY4741 harboring MRH1 YDR033W mutant gene by spectrophotometry. In kind it is functional. A digest of the protocol: as §2
The subject of assay [20] is Saccharomyces cerevisiae. As to the kind of experiment: Antifungal activity against Saccharomyces cerevisiae BY4741 harboring GRR1 YJR090C mutant gene by spectrophotometry. In kind it is functional. Summed up:
as §2

The test system of assay [21] is Saccharomyces cerevisiae. As to the kind of experiment: Antifungal activity against Saccharomyces cerevisiae BY4741 harboring DPH1 YIL103W mutant gene by spectrophotometry. In kind it is functional. Summed up:
as §2

`CO[C@H]1[C@@H](O)[C@H](O)[C@H](OC[C@@]23C[C@@H]4[C@H](C)CC[C@H]4[C@@]4(C=O)CC2C=C(C(C)C)[C@@]34C(=O)O)O[C@@H]1C` [SORDARIN]: the MIC – broadly, the least concentration at which growth counts as inhibited – in the assay on Saccharomyces cerevisiae [1] was over 0.5 µg/mL; against Saccharomyces cerevisiae [2], over 0.125 µg/mL; against Saccharomyces cerevisiae [3], over 0.5 µg/mL; with Saccharomyces cerevisiae [4], over 0.5 µg/mL; with Saccharomyces cerevisiae [5] it was over 0.5 µg/mL; with Saccharomyces cerevisiae [6], over 0.5 µg/mL. For the same compound, the MIC in the assay on Saccharomyces cerevisiae [7] is over 0.5 µg/mL; in the assay on Saccharomyces cerevisiae [8] it was over 0.125 µg/mL; against Saccharomyces cerevisiae [10], over 0.125 µg/mL; in the assay with Saccharomyces cerevisiae [12], over 0.5 µg/mL; against Saccharomyces cerevisiae [13], over 0.125 µg/mL; in the assay on Saccharomyces cerevisiae [14] it was over 0.5 µg/mL. Moreover, the minimal inhibitory concentration (MIC) is over 0.0625 µg/mL against Saccharomyces cerevisiae [15]; over 0.0625 µg/mL in the assay with Saccharomyces cerevisiae [16]; over 0.125 µg/mL against Saccharomyces cerevisiae [17]; over 0.5 µg/mL against Saccharomyces cerevisiae [18]; over 0.125 µg/mL in the assay on Saccharomyces cerevisiae [19]; over 0.5 µg/mL in the assay on Saccharomyces cerevisiae [20]. Further, in the assay with Saccharomyces cerevisiae [21], the MIC was over 0.5 µg/mL. Also, the Activity with Saccharomyces cerevisiae [9] is on record as 50%. Moreover, the result in the assay with Saccharomyces cerevisiae [11] was Active.
